Reference: ChEMBL document CHEMBL4177648, “Benzofuran-dihydropyridine hybrids: A new class of potential bone anabolic agents” (Bioorg Med Chem, 2017)
Active and inactive are the calls of the source. The calls are words filed in the database; no cut-off is given here.

Legend:
Calvarial osteoblast [1] = assay: Anabolic activity in rat calvarial osteoblasts assessed as induction of alkaline phosphatase activity at 1 pM after 48 hrs in presence of beta-glycerophosphate and ascorbic acid by p-nitrophenyl phosphate substrate based assay (reference value: 1 to 1.21); type: functional
Calvarial osteoblast [2] = assay: Anabolic activity in rat calvarial osteoblasts assessed as induction of alkaline phosphatase activity at 100 pM after 48 hrs in presence of beta-glycerophosphate and ascorbic acid by p-nitrophenyl phosphate substrate based assay (reference value: 1 to 1.21); type: functional
Calvarial osteoblast [3] = assay: Anabolic activity in rat calvarial osteoblasts assessed as induction of alkaline phosphatase activity at 10 nM after 48 hrs in presence of beta-glycerophosphate and ascorbic acid by p-nitrophenyl phosphate substrate based assay (reference value: 1 to 1.21); type: functional
Calvarial osteoblast [4] = assay: Anabolic activity in rat calvarial osteoblasts assessed as induction of alkaline phosphatase activity at 1 uM after 48 hrs in presence of beta-glycerophosphate and ascorbic acid by p-nitrophenyl phosphate substrate based assay (reference value: 1 to 1.21); type: functional
Calvarial osteoblast [5] = assay: Anabolic activity in rat calvarial osteoblasts assessed as induction of alkaline phosphatase activity at 100 uM after 48 hrs in presence of beta-glycerophosphate and ascorbic acid by p-nitrophenyl phosphate substrate based assay (reference value: 1 to 1.21); type: functional
Calvarial osteoblast [6] = assay: Anabolic activity in rat calvarial osteoblasts assessed as induction of alkaline phosphatase activity after 48 hrs in presence of beta-glycerophosphate and ascorbic acid by p-nitrophenyl phosphate substrate based assay; type: functional, cell-based
Calvarial osteoblast [7] = assay: Induction of mineralization in rat calvarial osteoblasts at 10 nM after 21 days by Alizarin-red dye based assay; type: functional, cell-based
Procedure, shortened: (§1)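 Rat pup calvarial osteoblasts were seeded at 1×10^4 cells/well in differentiation medium with compound. Medium was changed every other day for 21 days. Cells were fixed in 4% paraformaldehyde and stained with 40 mM Alizarin red (pH 4.5). Stain was extracted with 10% acetic acid, heated to 85 °C, and neutralised with NH4OH. Absorbance was read at 405 nm.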

Calvarial osteoblast [8] = assay: Upregulation of ALP mRNA levels in rat calvarial osteoblasts at 1 uM after 48 hrs by qRT-PCR analysis relative to control; type: functional
Procedure, shortened: (§2)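 Rat pup calvarial osteoblasts were treated for 48 h with compound. Total RNA was extracted with TRIzol and checked by A260 and A260/A280. qRT-PCR used 45 cycles (94 °C, 62 °C, 72 °C steps) and was normalised to GAPDH. Fold change is over untreated cells; n=5, mean ± SEM.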

Calvarial osteoblast [9] = assay: Upregulation of Osx mRNA levels in rat calvarial osteoblasts at 1 uM after 48 hrs by qRT-PCR analysis relative to control; type: functional; procedure, shortened: as §2
Calvarial osteoblast [10] = assay: Upregulation of Col1 mRNA levels in rat calvarial osteoblasts at 1 uM after 48 hrs by qRT-PCR analysis relative to control; type: functional; procedure, shortened: as §2
Calvarial osteoblast [11] = assay: Upregulation of Runx2 mRNA levels in rat calvarial osteoblasts at 1 uM after 48 hrs by qRT-PCR analysis relative to control; type: functional; procedure, shortened: as §2
Calvarial osteoblast [12] = assay: Upregulation of Bmp2 mRNA levels in rat calvarial osteoblasts at 1 uM after 48 hrs by qRT-PCR analysis relative to control; type: functional; procedure, shortened: as §2
Calvarial osteoblast [13] = assay: Upregulation of ALP mRNA levels in rat calvarial osteoblasts at 10 nM after 48 hrs by qRT-PCR analysis relative to control; type: functional; procedure, shortened: as §2
Calvarial osteoblast [14] = assay: Upregulation of Osx mRNA levels in rat calvarial osteoblasts at 10 nM after 48 hrs by qRT-PCR analysis relative to control; type: functional; procedure, shortened: as §2
Calvarial osteoblast [15] = assay: Upregulation of Col1 mRNA levels in rat calvarial osteoblasts at 10 nM after 48 hrs by qRT-PCR analysis relative to control; type: functional; procedure, shortened: as §2
Calvarial osteoblast [16] = assay: Upregulation of Runx2 mRNA levels in rat calvarial osteoblasts at 10 nM after 48 hrs by qRT-PCR analysis relative to control; type: functional; procedure, shortened: as §2
Calvarial osteoblast [17] = assay: Upregulation of Bmp2 mRNA levels in rat calvarial osteoblasts at 10 nM after 48 hrs by qRT-PCR analysis relative to control; type: functional; procedure, shortened: as §2
Calvarial osteoblast [18] = assay: Induction of mineralization in rat calvarial osteoblasts at 1 uM after 21 days by Alizarin-red dye based assay; type: functional, cell-based; procedure, shortened: as §1

SMILES | OD (Calvarial osteoblast [1]) | OD (Calvarial osteoblast [2]) | OD (Calvarial osteoblast [3]) | OD (Calvarial osteoblast [4]) | OD (Calvarial osteoblast [5]) | other results
CCOC(=O)C1=C(C)NC2=C(C(=O)CCC2)C1c1ccccc1 (stereo unspecified) | 1.26 | 1.25 | 1.43 | 1.44 | 0.74 | 
CCOC(=O)C1=C(C)NC2=C(C(=O)CCC2)C1c1cc(C(C)CC)c2oc(C(=O)c3ccc([N+](=O)[O-])cc3)cc2c1 (stereo unspecified) | 1.12 | 0.82 | 0.89 | 0.69 | 0.37 | 
CCOC(=O)C1=C(C)NC2=C(C(=O)CC(C)(C)C2)C1c1cc(C(C)(C)C)c2oc(C(=O)c3ccc(OC)cc3)cc2c1 (stereo unspecified) | 1.04 | 1.53 | 1.47 | 1.15 | 0.36 | 
CCOC(=O)C1=C(C)NC2=C(C(=O)CCC2)C1c1cc(C(C)CC)c2oc(C(=O)c3ccc(Cl)cc3)cc2c1 (stereo unspecified) | 0.9 | 1.02 | 1.04 | 0.79 | 0.31 | 
CCC(C)c1cc(C2C(C(=O)OC)=C(C)NC3=C2C(=O)CC(C)(C)C3)cc2cc(C(=O)c3ccc(Cl)cc3)oc12 (stereo unspecified) | 1.08 | 0.85 | 0.86 | 0.23 | 0.23 | 
CCC(C)c1cc(C2C(C(=O)OC)=C(C)NC3=C2C(=O)CCC3)cc2cc(C(=O)c3ccc(OC)cc3)oc12 (stereo unspecified) | 1.37 | 1.34 | 1.09 | 1.34 | 0.37 | 
CCC(C)c1cc(C2C(C(=O)OC)=C(C)NC3=C2C(=O)CC(C)(C)C3)cc2cc(C(=O)c3ccc([N+](=O)[O-])cc3)oc12 (stereo unspecified) | 0.98 | 1.03 | 1.06 | 0.76 | 0.3 | 
CCOC(=O)C1=C(C)NC2=C(C(=O)CC(C)(C)C2)C1c1cc(CC)c2oc(C(=O)c3ccc(OC)cc3)cc2c1 (stereo unspecified) | 1.24 | 1.45 | 1.65 | 1.72 | 0.5 | 
COc1ccc(C(=O)c2cc3cc(C=O)cc(C(C)(C)C)c3o2)cc1 | 1.33 | 1.5 | 1.7 | 1.26 | 0.59 | 
CCOC(=O)C1=C(C)NC2=C(C(=O)CC(C)(C)C2)C1c1cc(C(C)CC)c2oc(C(=O)c3ccc(OC)cc3)cc2c1 (stereo unspecified) | 1.08 | 0.82 | 1.3 | 1.13 | 0.51 | 
CCOC(=O)C1=C(C)NC2=C(C(=O)CC(C)(C)C2)C1c1ccccc1 (stereo unspecified) | 1.03 | 1.41 | 1.41 | 1.23 | 0.58 | 
CCc1cc(C=O)cc2cc(C(=O)c3ccc(OC)cc3)oc12 | 1.09 | 1.11 | 1.24 | 1.03 | 0.29 | 
CCC(C)c1cc(C2C(C(=O)OC)=C(C)NC3=C2C(=O)CCC3)cc2cc(C(=O)c3ccc(Cl)cc3)oc12 (stereo unspecified) | 1.39 | 1.48 | 1.34 | 1.31 | 0.5 | 
CCC(C)c1cc(C2C(C(=O)OC)=C(C)NC3=C2C(=O)CCC3)cc2cc(C(=O)c3ccc([N+](=O)[O-])cc3)oc12 (stereo unspecified) | 0.65 | 0.72 | 0.82 | 0.82 | 0.25 | 
CCC(C)c1cc(C=O)cc2cc(C(=O)c3ccc(OC)cc3)oc12 (stereo unspecified) | 1.35 | 1.49 | 1.59 | 1.21 | 0.58 | EC50 (Calvarial osteoblast [6]): 10 nM
CCC(C)c1cc(C=O)cc2cc(C(=O)c3ccc(C)cc3)oc12 (stereo unspecified) | 1.23 | 1.16 | 1.41 | 1.42 | 0.3 | EC50 (Calvarial osteoblast [6]): 31.4 nM
CCOC(=O)C1=C(C)NC2=C(C(=O)CCC2)C1c1cc(C(C)CC)c2oc(C(=O)c3ccc(OC)cc3)cc2c1 (stereo unspecified) | 0.94 | 0.99 | 1.4 | 1.37 | 0.25 | Activity (Calvarial osteoblast [7]): Active; fold change (FC) (Calvarial osteoblast [8]): 2 - 5.5; fold change (FC) (Calvarial osteoblast [9]): 2 - 5.5; fold change (FC) (Calvarial osteoblast [10]): 2 - 5.5; fold change (FC) (Calvarial osteoblast [11]): 2 - 5.5; fold change (FC) (Calvarial osteoblast [12]): 2 - 5.5; fold change (FC) (Calvarial osteoblast [13]): 2 - 5.5; fold change (FC) (Calvarial osteoblast [14]): 2 - 5.5; fold change (FC) (Calvarial osteoblast [15]): 2 - 5.5; fold change (FC) (Calvarial osteoblast [16]): 2 - 5.5; fold change (FC) (Calvarial osteoblast [17]): 2 - 5.5; EC50 (Calvarial osteoblast [6]): 10 nM
CCC(C)c1cc(C2C(C(=O)OC)=C(C)NC3=C2C(=O)CC(C)(C)C3)cc2cc(C(=O)c3ccc(C)cc3)oc12 (stereo unspecified) | 1.08 | 1.16 | 1.11 | 1.13 | 0.37 | 
CCc1cc(C2C(C(=O)OC)=C(C)NC3=C2C(=O)CC(C)(C)C3)cc2cc(C(=O)c3ccc(OC)cc3)oc12 (stereo unspecified) | 1.26 | 0.73 | 1.19 | 1.2 | 0.18 | 
CCOC(=O)C1=C(C)NC2=C(C(=O)CCC2)C1c1cc(C(C)(C)C)c2oc(C(=O)c3ccc(OC)cc3)cc2c1 (stereo unspecified) | 1.14 | 1.14 | 1.17 | 1.77 | 0.29 | 
COC(=O)C1=C(C)NC2=C(C(=O)CCC2)C1c1cc(C(C)(C)C)c2oc(C(=O)c3ccc(OC)cc3)cc2c1 (stereo unspecified) | 1.19 | 1.01 | 1.07 | 1.17 | 0.32 | 
CCC(C)c1cc(C2C(C(=O)OC)=C(C)NC3=C2C(=O)CC(C)(C)C3)cc2cc(C(=O)c3ccc(OC)cc3)oc12 (stereo unspecified) | 0.97 | 0.64 | 1.14 | 1.26 | 0.29 | 
COC(=O)C1=C(C)NC2=C(C(=O)CC(C)(C)C2)C1c1cc(C(C)(C)C)c2oc(C(=O)c3ccc(OC)cc3)cc2c1 (stereo unspecified) | 0.79 | 1.15 | 1.1 | 1.25 | 0.36 | 
CCOC(=O)C1=C(C)NC2=C(C(=O)CCC2)C1c1cc(CC)c2oc(C(=O)c3ccc(OC)cc3)cc2c1 (stereo unspecified) | 1.32 | 1.49 | 1.64 | 1.8 | 0.41 | Activity (Calvarial osteoblast [18]): Active; fold change (FC) (Calvarial osteoblast [8]): 2 - 5.5; fold change (FC) (Calvarial osteoblast [9]): 2 - 5.5; fold change (FC) (Calvarial osteoblast [10]): 2 - 5.5; fold change (FC) (Calvarial osteoblast [11]): 2 - 5.5; fold change (FC) (Calvarial osteoblast [12]): 2 - 5.5; EC50 (Calvarial osteoblast [6]): 10000 nM
CCC(C)c1cc(C=O)cc2cc(C(=O)c3ccc(Cl)cc3)oc12 (stereo unspecified) | 0.98 | 0.78 | 0.96 | 0.77 | 0.26 | 
CCC(C)c1cc(C=O)cc2cc(C(=O)c3ccc([N+](=O)[O-])cc3)oc12 (stereo unspecified) | 1.04 | 0.66 | 0.73 | 1.08 | 0.31 | 
CCC(C)c1cc(C2C(C(=O)OC)=C(C)NC3=C2C(=O)CCC3)cc2cc(C(=O)c3ccc(C)cc3)oc12 (stereo unspecified) | 0.99 | 1.12 | 1.17 | 0.84 | 0.25 | 
